According to PMC5394958 (Haematologica, 2016):
Where “and” joins values, the source holds several entries; their conditions need not be identical. Identical values can stand only once. Like-named read-outs stand apart in the source and are kept apart here.

Experiments:
T315I BCR-ABL1 mutation = conditions: cited from earlier work
chronic myeloid leukemia [1] = conditions: CP-CML patients; cited from earlier work
chronic myeloid leukemia [2] = assay: Clinical response in CML patients; type: in vivo, human
c-ABL1 = conditions: cited from earlier work
[3] = type: in vivo, human
acute myeloid leukemia = assay: Clinical response in AML patients; type: in vivo, human; conditions: 5 patients with AML
How it was run: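 Relapsed or refractory AML patients (ECOG ≤1) received oral drug daily in continuous 28-day cycles. Powder-in-capsule dosing ran from 57 mg QD up to 1200 mg QD, and tablets from 100 mg. Intra-patient dose escalation was allowed. Disease response was assessed locally every 3 cycles by standard criteria.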

TRKA = conditions: cited from earlier work
BCR-ABL1 or FLT3 [4] = assay: Pharmacodynamics in dosed patients: pCRKL / pSTAT5 in blood cells; type: in vivo, human; conditions: of 45 patients with evaluable samples
TIE2 [5] = assay: Plasma angiopoietin 2; type: in vivo, human; conditions: Day 22 compared to baseline
TIE2 [6] = conditions: cited from earlier work
[7] = Phase 1 safety: adverse events; type: in vivo, human
How it was run: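 First-in-human, multicenter, single-arm oral study in 57 patients, given daily in 28-day cycles. Powder-in-capsule doses escalated from 57 mg QD to 1200 mg QD over 11 cohorts, doubling between the initial single-patient cohorts. Titration was accelerated 3+3, switching to standard 3+3 at grade ≥2 AEs. Tablet cohorts followed, up to 200 mg BID. AEs were graded by NCI CTC v3.0, and DLTs were assessed in cycle 1.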

BCR-ABL1 T315I = conditions: cited from earlier work
[8] = Human plasma protein binding; type: in vitro ADME
BCR-ABL1 or FLT3 [9] = assay: Ex vivo incubation of patient whole blood, phosphorylation of CRKL or FLT3; type: cell-based; conditions: Homo sapiens, read-out: IC50 for inhibition of phosphorylation
How it was run: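 Predose screening whole blood from TKI-resistant CML or AML patients was incubated with test compound ex vivo. Mononuclear cells were then fixed and permeabilized. Phosphorylation of CRKL or FLT3 was measured, with pCRKL read by flow cytometry. IC50 for inhibition of phosphorylation was determined per evaluable sample.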

TRKB = conditions: cited from earlier work
[10] = Plasma pharmacokinetics after multiple oral doses; type: in vivo, human; conditions: for Tmax: median Tmax

COc1cc(Nc2c(C#N)cnc3cc(OCCCN4CCN(C)CC4)c(OC)cc23)c(Cl)cc1Cl [bosutinib]
effectiveness against the T315I BCR-ABL1 mutation (T315I BCR-ABL1 mutation): not effective

Cc1ccc(C(=O)Nc2ccc(CN3CCN(C)CC3)c(C(F)(F)F)c2)cc1C#Cc1cnc2cccnn12 [ponatinib]
effectiveness against the T315I mutation (T315I BCR-ABL1 mutation): effective

COC(=O)C[C@](O)(CCCC(C)(C)O)C(=O)O[C@@H]1C(OC)=C[C@]23CCCN2CCc2cc4c(cc2[C@H]13)OCO4 [omacetaxine mepesuccinate]
cytogenetic responses (chronic myeloid leukemia [1]): ~ 20%

Cc1cn(-c2cc(NC(=O)c3ccc(C)c(Nc4nccc(-c5cccnc5)n4)c3)cc(C(F)(F)F)c2)cn1 [nilotinib]
effectiveness against the T315I BCR-ABL1 mutation (T315I BCR-ABL1 mutation): not effective

CNC(=O)c1cc(Oc2ccc(NC(=O)Nc3cc(C(C)(C)C)nn3-c3ccc4ncccc4c3)c(F)c2)ccn1 [rebastinib]
patients with complete cytogenetic response (chronic myeloid leukemia [2]; T315I): 1 patients
patients with complete hematologic response (chronic myeloid leukemia [2]; T315I): 4 patients
patients with major molecular response (chronic myeloid leukemia [2]; T315I): 2 patients
patients with minor cytogenetic response (chronic myeloid leukemia [2]; T315I): 3 patients
patients with minor hematologic response (chronic myeloid leukemia [2]; T315I): 0 patients
patients with partial cytogenetic response (chronic myeloid leukemia [2]; T315I): 1 patients
patients with partial hematologic response (chronic myeloid leukemia [2]; T315I): 3 patients
patients with complete hematologic response (chronic myeloid leukemia [2]; fifty evaluable): 8 patients
patients with minor hematologic response (chronic myeloid leukemia [2]; fifty evaluable): 3 patients
patients with partial hematologic response (chronic myeloid leukemia [2]; fifty evaluable): 4 patients
overall cytogenetic response rate of CML patients (chronic myeloid leukemia [2]; human, in vivo): 21%
complete hematologic responses (chronic myeloid leukemia [2]; in 40 evaluable CML patients): Eight
patients with complete cytogenetic response (chronic myeloid leukemia [2]; of 37 evaluable): 2 patients
patients with cytogenetic response (chronic myeloid leukemia [2]; of 37 evaluable): 8 patients
patients with minor cytogenetic response (chronic myeloid leukemia [2]; of 37 evaluable): 4 patients
patients with partial cytogenetic response (chronic myeloid leukemia [2]; of 37 evaluable): 2 patients
patients with molecular response (major molecular response) (chronic myeloid leukemia [2]; of 40 evaluable): Four
IC50 (c-ABL1): 0.7 nM
patients with nervous system disorders ([3]; high Cmax subgroup): 13 patients
patients with nervous system disorders ([3]; low Cmax subgroup): 7 patients
patients with nervous system disorders ([3]; middle Cmax subgroup): 5 patients
AML patients with a response (acute myeloid leukemia): None
IC50 (TRKA): 0.17 nM
patients with significant (>50%) inhibition of phosphorylation of CRKL and/or STAT5 (BCR-ABL1 or FLT3 [4]): 20 patients
patient samples with ANG2 increases (TIE2 [5]): 19/20
IC50 (TIE2 [6]): 0.058 nM
patients with DLT in first cycle ([7]; 200 mg BID tablet): 2 n
patients with DLT in first cycle ([7]; 1200 mg QD PIC): 1 n
SAE muscular weakness ([7]; N=57): 4 patients
patients with AEs suggestive of nervous system disorders, any grade ([7]; N=57): 33%
patients with Grade 3 or 4 AE ([7]; N=57): 34 patients
patients with SAEs related to study treatment ([7]; N=57): 18 patients
patients with musculoskeletal disorders of all grades ([7]; N=57): 22 patients
patients with serious adverse events (SAEs) ([7]; N=57): 34 patients
patients with visual abnormalities ([7]; N=57): 19 patients
treatment-related SAE ([7]; dose levels below 300 mg BID (PIC) and 100 mg QD (tablet)): No treatment-related SAE
CML patients with AEs suggestive of potential ≥Grade 3 cardiomyopathy ([7]; in vivo): 4 patients
Dose-limiting toxicities ([7]; in vivo): dysarthria, muscle weakness, and peripheral neuropathy
patients discontinued due to musculoskeletal disorders ([7]; in vivo): 2 patients
patients with at least one AE of any grade ([7]; in vivo): 57 (100%) patients (%)
deaths deemed related ([7]; n=8 deaths): none
patients with visual abnormalities first reported during Cycle 1 ([7]; of 19): 10 patients
patients with Grade 3 musculoskeletal events ([7]; of 22): 13 patients
patients with musculoskeletal disorders during Cycle 1 ([7]; of 22): 14 patients
patients with Grade 3 AESI possibly or probably related ([7]; of 27 additional patients at 150 mg BID): 18 patients
maximum tolerated dose (MTD) ([7]; tablets, twice daily (BID)): 150 mg
efficacy in mouse model (BCR-ABL1 T315I): effective
fraction unbound [8]: 0.0035
IC50 (BCR-ABL1 or FLT3 [9]): < 200 nM
IC50 (TRKB): 0.42 nM
free drug in circulation ([10]; at 200 ng/mL, based on plasma protein binding): ~ 1.3 nM
Bioavailability, formulated tablets compared to unformulated capsules ([10]; human, plasma, oral): 3- to 4 fold
Exposure, tablets compared to PIC ([10]; human, plasma, oral): approximately 3 fold
half-life ([10]; human, plasma, oral): 12 to 15 h
initial distribution phase from Tmax ([10]; human, plasma, oral): 6–8 hours postdose
trough concentrations as % of Cmax ([10]; human, plasma, oral): 10–20%
Tmax ([10]; human, plasma, oral, PIC): 2 h
Tmax ([10]; human, plasma, oral, tablets): 1 to 1.5 h
Average plasma levels ([10]; ~1–4 hours postdose, 150 mg BID): 200 ng/mL and 360 nM
